Active and inactive are the calls of the source. The calls are words filed in the database; no cut-off is given here.
Tests used:
A549 [1] = assay: Antiproliferative activity against human A549 cells assessed as cell growth inhibition measured after 72 hrs by MTT assay; type: functional, cell-based; conditions: A549, 72 h
Summary of the method: (§1)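 Cells seeded at 2.5 × 10^4 cells/well, allowed 24 h before dosing, then exposed to increasing concentrations (0.5% DMSO final) for 72 h at 37 °C, 5% CO2. MTT added at 1 mg/mL final in complete media for 2 h, formazan dissolved in DMSO, absorbance read at 570 nm. 6–8 repeats per treatment; IC50 from concentration–response fit.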

MDA-MB-231 = assay: Antiproliferative activity against human MDA-MB-231 cells assessed as cell growth inhibition measured after 72 hrs by MTT assay; type: functional, cell-based; conditions: MDA-MB-231, 72 h; summary of the method: as §1
[2] = Metabolic stability in human liver microsomes assessed as compound remaining preincubated for 10 mins followed by NADPH addition measured after 60 mins by HPLC analysis; type: ADME, Microsome; conditions: read-out: Stability
[3] = molecular target: T1, 26S proteasome non-ATPase regulatory subunit 10 (Homo sapiens) (UniProt O75832); assay: Binding affinity to gankyrin (unknown origin) assessed as change in melting temperature at 300 uM by SYPRO orange staining based thermal shift assay
T1 sequence (whole entry): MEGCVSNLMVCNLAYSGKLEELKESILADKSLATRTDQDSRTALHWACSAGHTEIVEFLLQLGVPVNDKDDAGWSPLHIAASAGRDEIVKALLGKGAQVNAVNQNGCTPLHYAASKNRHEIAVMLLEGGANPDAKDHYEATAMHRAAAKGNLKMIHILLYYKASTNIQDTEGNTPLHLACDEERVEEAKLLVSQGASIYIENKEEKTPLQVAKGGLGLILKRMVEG

[4] = molecular target: T1, 26S proteasome non-ATPase regulatory subunit 10 (Homo sapiens); assay: Binding affinity to gankyrin (unknown origin) expressed in Escherichia coli BL21 (DE3) expression system assessed as decrease in thermal denaturation at 1.5 uM measured at 5 to 90 degreeC by circular dichroism spectropolarimeter analysis
Summary of the method: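 Recombinant His-tagged gankyrin expressed in E. coli BL21(DE3) Codon+RIL (IPTG 1 mM, 25 °C, ~5 h) and purified by Ni2+-IMAC. Thermal denaturation followed by CD at 217 nm over 5–90 °C with compound at 1.5 μM.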

[5] = molecular target: T1, 26S proteasome non-ATPase regulatory subunit 10 (Homo sapiens); assay: Binding affinity to gankyrin (unknown origin) expressed in Escherichia coli BL21 (DE3) expression system assessed as formation of white precipitation of the compound at 1.5 uM
[6] = Cytotoxicity against HEK293 cells assessed as cell growth inhibition measured after 72 hrs by MTT assay; type: toxicity, cell-based; conditions: human; summary of the method: as §1
A549 [7] = assay: Inhibition of gankyrin-proteasome protein-protein interaction in human A549 cells assessed as increase in p53 level at 0.12 to 1 uM measured after 48 hrs by Western blotting analysis; type: cell-based; conditions: dose 0.12-1 µM
Summary of the method: (§2)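 Cells in 10 cm dishes treated with varying concentrations (0.5% DMSO final) or DMSO only for 48 h. Lysed in RIPA with protease/phosphatase inhibitors on ice for 60 min. 15 μg protein resolved under reducing conditions, transferred to PVDF, and probed for p53, phospho-p53 S6/S15, Rb, gankyrin and cyclophilin. Detection by HRP-secondary ECL.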

A549 [8] = assay: Inhibition of gankyrin-proteasome protein-protein interaction in human A549 cells assessed as increase in Rb level at 0.12 to 1 uM measured after 48 hrs by Western blotting analysis; type: cell-based; conditions: dose 0.12-1 µM; summary of the method: as §2
A549 [9] = assay: Inhibition of gankyrin-proteasome protein-protein interaction in human A549 cells assessed as increase in phosphorylated p53 level at serine 6 residue at 0.04 to 0.33 uM measured after 48 hrs by Western blotting analysis; type: cell-based; conditions: dose 0.04-0.33 µM; summary of the method: as §2
A549 [10] = assay: Inhibition of gankyrin-proteasome protein-protein interaction in human A549 cells assessed as increase in phosphorylated p53 level at serine 6 residue at 0.60 to 5 uM measured after 48 hrs by Western blotting analysis; type: cell-based; conditions: dose 0.6-5 µM; summary of the method: as §2
A549 [11] = assay: Inhibition of gankyrin-proteasome protein-protein interaction in human A549 cells assessed as increase in phosphorylated p53 level at serine 6 residue at 0.12 to 1 uM measured after 48 hrs by Western blotting analysis; type: cell-based; conditions: dose 0.12-1 µM; summary of the method: as §2
A549 [12] = assay: Antitumor activity in human A549 cells cultured as 3D spheroids assessed as fold decrease in spheroid volume at 0.5 uM measured up to 15 days by inverted microscopic analysis; type: functional; conditions: time <= 15 day
Summary of the method: (§3)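 Spheroids formed from 2000 cells/well in ultra-low attachment U-bottom wells over 3 days, then given a single dose on day 3. Half the media was replenished every 3 days. Transmitted-light images were taken through day 15, and spheroid volume was computed from images and expressed as fold-difference. Mean ± SD, n = 8; unpaired t-test.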

A549 [13] = assay: Antitumor activity in human A549 cells cultured as 3D spheroids assessed as fold decrease in spheroid volume at 1 uM measured up to 15 days by inverted microscopic analysis; type: functional; conditions: time <= 15 day; summary of the method: as §3
A549 [14] = assay: Antitumor activity against human A549 cells tumor spheroids assessed as decrease in live cells by measuring green fluorescence intensity measured at 15 days by calcein AM staining based fluorescence microscopic analysis; type: functional, cell-based; conditions: dose 0.15-5 µM, time 15.0 day, DDE = dose-dependent effect
Summary of the method: (§4)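 Live/dead staining of 3D spheroids at day 15 after single-dose treatment: media replaced by kit reagent with calcein AM (live, green) and EthD-III (dead, red), 30 min in dark at room temperature, imaged at 4X by fluorescence microscopy. Mean ± SD, n = 4; unpaired Student's t-test.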

A549 [15] = assay: Antitumor activity against human A549 cells tumor spheroids assessed as increase in dead cells by measuring red fluorescence intensity measured at 15 days by EthD-III staining based fluorescence microscopic analysis; type: functional, cell-based; conditions: dose 0.15-5 µM, time 15.0 day, DDE = dose-dependent effect; summary of the method: as §4
A549 [16] = assay: Colony formation in human A549 cells at 1 uM incubated for 48 hrs followed by replacement of fresh media every alternative day measured after 7 days by crystal violet staining based clonogenic assay relative to control; conditions: A549, 48 h
A549 [17] = assay: Inhibition of colony formation in human A549 cells at 0.5 uM incubated for 48 hrs followed by replacement of fresh media every alternative day measured after 7 days by crystal violet staining based clonogenic assay relative to control; values are per cent of control; conditions: A549, 48 h
A549 [18] = assay: Inhibition of gankyrin-proteasome protein-protein interaction in human A549 cells assessed as increase in phosphorylated p53 level at serine 15 residue at 0.04 to 0.33 uM measured after 48 hrs by Western blotting analysis; type: cell-based; conditions: dose 0.04-0.33 µM; summary of the method: as §2
A549 [19] = assay: Inhibition of gankyrin-proteasome protein-protein interaction in human A549 cells assessed as increase in phosphorylated p53 level at serine 15 residue at 0.12 to 1 uM measured after 48 hrs by Western blotting analysis; type: cell-based; conditions: dose 0.12-1 µM; summary of the method: as §2
A549 [20] = assay: Antitumor activity in human A549 cells cultured as 3D spheroids assessed as fold decrease in spheroid volume at 0.15 uM measured up to 15 days by inverted microscopic analysis; type: functional; conditions: time <= 15 day; summary of the method: as §3
A549 [21] = assay: Antitumor activity in human A549 cells cultured as 3D spheroids assessed as fold decrease in spheroid volume at 0.30 uM measured up to 15 days by inverted microscopic analysis; type: functional; conditions: dose 0.3 µM; time <= 15 day; summary of the method: as §3
A549 [22] = assay: Induction of cell cycle arrest in human A549 cells assessed as increase in cell accumulation at G0/G1 phase at 0.3 uM measured after 72 hrs by propidium iodide staining based flow cytometry analysis; type: functional
Summary of the method: (§5)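 Cells in 10 cm dishes treated for 72 h (0.1% DMSO final; DMSO-only control). Harvested in cold PBS, fixed in 70% ethanol at −20 °C overnight, stained with PI for 40 min at 37 °C, then analysed by flow/imaging cytometry for G0/G1, S and G2/M fractions. Mean ± SD, n = 3.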

A549 [23] = assay: Induction of cell cycle arrest in human A549 cells assessed as decrease in cell accumulation at S phase at 0.3 uM measured after 72 hrs by propidium iodide staining based flow cytometry analysis; type: functional; summary of the method: as §5
A549 [24] = assay: Induction of cell cycle arrest in human A549 cells assessed as decrease in cell accumulation at G2/M phase at 0.3 uM measured after 72 hrs by propidium iodide staining based flow cytometry analysis; type: functional; summary of the method: as §5
[25] = molecular target: T1, 26S proteasome non-ATPase regulatory subunit 10 (Homo sapiens); assay: Binding affinity to gankyrin in human A549 cells assessed as decrease in thermal stability at 0.3 uM incubated for 48 hrs followed by heat treatment at 50 to 65 degreeC by CETSA; type: cell-based
Summary of the method: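 CETSA: cells treated with compound for 48 h, then heated across a temperature range. Soluble gankyrin was detected by western blot and melt curves were constructed. Mean ± SD, n = 3.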

A549 [26] = assay: Inhibition of colony formation in human A549 cells at 0.3 uM incubated for 48 hrs followed by replacement of fresh media every alternative day measured after 7 days by crystal violet staining based clonogenic assay relative to control; values are per cent of control; conditions: A549, 48 h
A549 [27] = assay: Antitumor activity in human A549 cells cultured as 3D spheroids assessed as fold decrease in spheroid volume at 2.5 uM measured up to 15 days by inverted microscopic analysis; type: functional; conditions: time <= 15 day; summary of the method: as §3
A549 [28] = assay: Antitumor activity in human A549 cells cultured as 3D spheroids assessed as fold decrease in spheroid volume at 5 uM measured up to 15 days by inverted microscopic analysis; type: functional; conditions: time <= 15 day; summary of the method: as §3

Row | Compound | IC50 (A549 [1]) [µM] | IC50 (MDA-MB-231) [µM] | remaining at 1 h [2] [%] | Activity [3] | Activity [4] | Activity [5] | IC50 at 72 h [6] [µM] | Activity (A549 [9]) | Activity (A549 [10]) | Activity (A549 [11]) | Activity (A549 [14]) | Activity (A549 [15]) | Activity (A549 [18]) | Activity (A549 [19]) | also measured
1 | FC(F)(F)c1ccc(-c2cn(CCCC(=S)Nc3ccc(-c4ccccc4)cc3)nn2)cc1 | 1 | > 100 | 80 | Active | Active | Active | > 100 | Active | Active | Active | Dde | Dde | – | – | Activity (A549 [7]): Active; Activity (A549 [8]): Active; fold change (FC) (A549 [12]): 3.8; fold change (FC) (A549 [13]): 4; growth, % of control at 1 µM (A549 [16]): 61.4%; growth, % of control at 0.5 µM (A549 [17]): 83.8%
2 | COC(=O)c1ccc(-c2cn(CCCC(=O)Nc3ccc(-c4ccccc4)cc3)nn2)cc1 | 0.33 | > 100 | 87 | Active | Active | – | > 100 | Active | Active | Active | Dde | Dde | Active | Active | fold change (FC) (A549 [20]): 3.6; fold change (FC) (A549 [21]): 2.4; Activity (A549 [22]): Active; Activity (A549 [23]): Active; Activity (A549 [24]): Active; Activity [25]: Active; growth, % of control at 0.3 µM (A549 [26]): 44.6%
3 | Cc1ccc(NC(=S)CCCn2cc(-c3ccc(C(F)(F)F)cc3)nn2)cc1 | 5.5 | 83.2 | 73 | Active | Active | Active | > 100 | Active | Active | Active | Dde | Dde | Active | Active | fold change (FC) (A549 [27]): 3.3; fold change (FC) (A549 [28]): 3.5
